Publication PMC8830364 (Bioorganic & medicinal chemistry letters, 2021)

Tests used:
[1] = biological target: T1, Human neutrophil elastase (HNE) (Homo sapiens, UniProt P08246); assay: HNE inhibitory activity; assay type: biochemical; conditions: for HNE inhibitory activity (in words): as described
T1 sequence (P08246 30-267): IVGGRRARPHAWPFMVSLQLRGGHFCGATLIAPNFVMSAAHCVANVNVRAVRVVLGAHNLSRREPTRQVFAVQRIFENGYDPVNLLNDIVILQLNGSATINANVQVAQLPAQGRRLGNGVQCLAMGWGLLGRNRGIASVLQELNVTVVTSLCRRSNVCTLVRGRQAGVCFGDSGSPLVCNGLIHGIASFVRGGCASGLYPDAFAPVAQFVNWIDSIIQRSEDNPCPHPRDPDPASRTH

[2] = Chemical stability in human plasma; assay type: in vitro ADME; conditions: pooled human plasma, 37 °C; for Stability in human plasma (in words): 2.5 μM, 0, 30, 60, 120 min; for Half time in human plasma: 2.5 μM, 0-120 min
Summary of the method: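 Test compound at 2.5 μM (below its K_M) incubated in pooled plasma from healthy volunteers at 37 °C, in triplicate, sampled at 0, 30, 60 and 120 min. Remaining analyte was quantified by LC-MS/MS in MRM mode. Degradation was treated as first-order: the slope of ln(concentration) versus time gave the rate constant k, from which t1/2 was calculated.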

[3] = Stability in aqueous buffer; assay type: physicochemical; conditions: for half-life: Half-life (t1/2) for the spontaneous hydrolysis

| SMILES | Ki [1] [µM] | HNE inhibitory activity (in words) [1] | also measured |
| --- | --- | --- | --- |
| O=C1CCCc2nn(Cc3cccc(C(F)(F)F)c3)cc21 [Compound 6d] | > 50 | complete inactivity | Stability in human plasma (in words) [2]: maintained their spiked concentration for all of the incubation times |
| O=C1CCCc2c1cnn2-c1cccc(C(F)(F)F)c1 [Compound 7c] | > 50 | complete inactivity | – |
| CC(C)(C)OC(=O)N1CCN(C(=O)Cn2cc3c(n2)CCCC3=O)CC1 [Compound 6g] | > 50 | – | – |
| O=C1CCCc2c1cnn2Cc1cccc(C(F)(F)F)c1 [Compound 7d] | > 50 | complete inactivity | Stability in human plasma (in words) [2]: maintained their spiked concentration for all of the incubation times |
| O=C1c2cnn(CC(=O)N3CCN(c4ccccc4)CC3)c2CCC1Br (stereo not drawn) [Compound 10d] | > 50 | low active or devoid of HNE inhibitory activity | – |
| Cc1cccc(C(=O)n2ncc3c2CCCC3=O)c1 [Compound 7a] | – | – | Stability in human plasma (in words) [2]: rapid degradation rate; Half time in human plasma [2]: ~6 min |
| O=C(NC1CCCc2c1cnn2-c1ccccc1)C1CC1 (stereo not drawn) [Compound 14b] | > 50 | – | – |
| O=C1CCCc2nn(-c3cccc(C(F)(F)F)c3)cc21 [Compound 6c] | > 50 | complete inactivity | – |
| O=C1CCCc2nn(CC(=O)N3CCNCC3)cc21 [Compound 6h] | > 50 | – | – |
| CC(C)(C)OC(=O)n1cc2c(n1)CCC(Br)C2=O (stereo not drawn) [Compound 9e] | > 50 | low active or devoid of HNE inhibitory activity | – |
| Cc1cccc(C(=O)NC2CCCc3c2cnn3-c2ccccc2)c1 (stereo not drawn) [Compound 14c] | > 50 | – | – |
| O=C(C1CC1)N(C(=O)C1CC1)C1CCCc2c1cnn2-c1ccccc1 (stereo not drawn) [Compound 14a] | > 50 | – | – |
| Cc1cccc(C(=O)n2cc3c(n2)CCCC3=O)c1 [Compound 6a] | – | – | Stability in human plasma (in words) [2]: rapid degradation rate; Half time in human plasma [2]: ~6 min |
| CC(C)(C)OC(=O)N1CCN(C(=O)Cn2ncc3c2CCCC3=O)CC1 [Compound 7g] | > 50 | – | – |
| O=C(C1CC1)n1cc2c(n1)CCC(Br)(Br)C2=O [Compound 9b, 5,5-dibromo-2-(cyclopropanecarbonyl)-2,5,6,7-tetrahydro-4H-indazol-4-one] | – | – | half-life [3]: 235 ± 18.2 min |
| O=C1c2cnn(C(=O)C3CC3)c2CCC1Br (stereo not drawn) [Compound 10a] | – | – | Half-life (t1/2) for the spontaneous hydrolysis [3]: 38.7 ± 4.1 min; half-life [3]: 53.9 min |
| O=C1CCCc2c1cnn2Cc1ccccc1 [Compound 7e] | > 50 | complete inactivity | – |
| O=C1c2cn(CC(=O)N3CCN(c4ccccc4)CC3)nc2CCC1Br (stereo not drawn) [Compound 9f] | > 50 | low active or devoid of HNE inhibitory activity | – |
| O=C1CCCc2nn(Cc3ccccc3)cc21 [Compound 6e] | > 50 | complete inactivity | – |
